The record followed here is ChEMBL document CHEMBL1140128 (J Med Chem, 2008).

For orientation: EC50 means the concentration needed to bring the measured effect to its halfway point. High values mean a need for much substance, low ones an effect from little substance. The Ki is a dissociation constant, usually derived from enzyme kinetics or from competition with a known ligand.

The source made the active and inactive calls. No cut-off for these calls is given here.

Chain of Melanocortin receptor 3 (P33033 whole entry): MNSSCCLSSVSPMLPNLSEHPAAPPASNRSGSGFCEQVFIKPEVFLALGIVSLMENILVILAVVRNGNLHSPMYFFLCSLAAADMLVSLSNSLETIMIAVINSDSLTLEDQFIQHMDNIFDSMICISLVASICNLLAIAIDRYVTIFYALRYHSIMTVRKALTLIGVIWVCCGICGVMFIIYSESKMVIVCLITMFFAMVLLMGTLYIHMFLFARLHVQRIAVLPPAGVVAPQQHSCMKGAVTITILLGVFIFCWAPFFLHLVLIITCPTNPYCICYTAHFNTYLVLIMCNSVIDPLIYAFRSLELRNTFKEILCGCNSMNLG
Chain of Melanocortin receptor 5 (Mus musculus) (P41149 whole entry): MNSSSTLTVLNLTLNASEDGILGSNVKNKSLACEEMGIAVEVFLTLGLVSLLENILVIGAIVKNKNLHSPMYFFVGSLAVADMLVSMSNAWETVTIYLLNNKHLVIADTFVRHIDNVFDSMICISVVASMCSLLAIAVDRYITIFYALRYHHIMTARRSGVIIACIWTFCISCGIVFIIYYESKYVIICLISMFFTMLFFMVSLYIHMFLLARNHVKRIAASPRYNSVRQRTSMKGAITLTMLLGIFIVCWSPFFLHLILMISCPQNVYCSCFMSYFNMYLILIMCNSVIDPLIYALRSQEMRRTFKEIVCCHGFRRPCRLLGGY
Chain of Melanocortin receptor 4 (P56450 whole entry): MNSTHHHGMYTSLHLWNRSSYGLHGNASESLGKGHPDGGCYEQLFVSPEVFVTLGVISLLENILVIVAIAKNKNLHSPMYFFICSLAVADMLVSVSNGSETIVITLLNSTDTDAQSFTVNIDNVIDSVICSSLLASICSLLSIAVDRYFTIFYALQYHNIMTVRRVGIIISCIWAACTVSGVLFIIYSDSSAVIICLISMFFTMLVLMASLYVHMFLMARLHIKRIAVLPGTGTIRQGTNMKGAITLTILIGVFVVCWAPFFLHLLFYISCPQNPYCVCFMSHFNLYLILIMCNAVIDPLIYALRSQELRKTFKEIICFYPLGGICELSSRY

One assay has as its target Melanocortin receptor 4 (Mus musculus, UniProt P56450). Put plainly: Agonist activity at mouse MC4R expressed in HEK293 cells by CRE/beta-galactosidase reporter gene assay. In kind it is functional, cell-based.
Settings: not given
An outline of the steps:
(§1)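 HEK293 cells stably expressing the mouse receptor (G418 selection) were transfected with CRE/β-galactosidase reporter. After 48 h they were stimulated for 6 h with peptide (10^-4–10^-12 M) in DMEM with 0.1 mg/mL BSA and 0.1 mM IBMX. Lysates were read with ONPG substrate at OD405 and normalized to protein (OD595) and to a 10^-4 M forskolin control.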
For orientation: Reporter assays use an easily measured gene product as a stand-in for the process of interest.
For `CC(=O)N[C@@H](Cc1cnc[nH]1)C(=O)N[C@H](Cc1ccc(C#N)cc1)C(=O)N[C@@H](CCCNC(=N)N)C(=O)N[C@@H](Cc1c[nH]c2ccccc12)C(N)=O`, a half-maximal effect (EC50) was put at 2.84 nM.

The species named for another assay is Mus musculus. Put plainly: Selectivity for mouse MC4R over mouse MC1R by CRE/beta-galactosidase reporter gene assay.
Settings: not given
Turning to `CC(=O)N[C@@H](Cc1cnc[nH]1)C(=O)N[C@H](Cc1ccc(Cl)cc1)C(=O)N[C@@H](CCCNC(=N)N)C(=O)N[C@@H](Cc1c[nH]c2ccccc12)C(N)=O`, the Ratio EC50 amounted to 200.

The target of a further assay is Melanocortin receptor 3 (Mus musculus) (UniProt P33033). Put plainly: Agonist activity at mouse MC3R expressed in HEK293 cells up to 100 uM by CRE/beta-galactosidase reporter gene assay. In kind it is functional, cell-based.
Chain of Melanocortin receptor 3 (Mus musculus) (P33033 whole entry): as the sequence (P33033 whole entry) above
Settings: not given
An outline of the steps: as §1
For the compound `CC(=O)N[C@@H](Cc1cnc[nH]1)C(=O)N[C@H](Cc1ccc(C(C)(C)C)cc1)C(=O)N[C@@H](CCCNC(=N)N)C(=O)N[C@@H](Cc1c[nH]c2ccccc12)C(N)=O`, the result was inactive.

In another assay the target is Melanocyte-stimulating hormone receptor (Mus musculus) (UniProt Q01727). As to the kind of experiment: Agonist activity at mouse MC1R expressed in HEK293 cells by CRE/beta-galactosidase reporter gene assay relative to Ac-His-DPhe7-Arg-Trp-NH2 peptide.
Chain of Melanocyte-stimulating hormone receptor (Mus musculus) (Q01727 whole entry, looked up): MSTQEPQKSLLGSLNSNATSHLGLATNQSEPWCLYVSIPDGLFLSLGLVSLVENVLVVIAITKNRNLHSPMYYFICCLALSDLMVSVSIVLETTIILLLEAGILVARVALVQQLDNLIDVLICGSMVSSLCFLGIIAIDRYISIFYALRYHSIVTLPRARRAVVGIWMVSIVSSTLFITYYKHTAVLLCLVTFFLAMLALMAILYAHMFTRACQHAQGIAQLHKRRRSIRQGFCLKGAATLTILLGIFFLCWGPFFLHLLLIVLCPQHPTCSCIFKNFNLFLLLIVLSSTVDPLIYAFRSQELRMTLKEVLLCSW
Settings: not given
In kind it is functional, cell-based. Summed up: as §1
Consider `CC(=O)N[C@@H](Cc1cnc[nH]1)C(=O)N[C@H](Cc1ccc(Cl)c(Cl)c1)C(=O)N[C@@H](CCCNC(=N)N)C(=O)N[C@@H](Cc1c[nH]c2ccccc12)C(N)=O`, for which the fold change (FC) was found to be 1.

The target of a further assay is Melanocortin receptor 3 (Mus musculus) (UniProt P33033). As to the kind of experiment: Antagonist activity at mouse MC3R expressed in HEK293 cells assessed as effect on MT2 peptide-induced response up to 100 uM by CRE/beta-galactosidase reporter gene assay. In kind it is functional, cell-based.
Settings: not given
An outline of the steps:
(§2)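 Mouse MC3R HEK293 stable line carrying transfected CRE/β-galactosidase reporter, 6 h stimulation in IBMX-containing medium. Peptides tested for dose-dependent competitive displacement of MTII agonist at up to 10 μM (footnote: up to 100 μM).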
In the case of `CC(=O)N[C@@H](Cc1cnc[nH]1)C(=O)N[C@H](Cc1ccc(C(C)(C)C)cc1)C(=O)N[C@@H](CCCNC(=N)N)C(=O)N[C@@H](Cc1c[nH]c2ccccc12)C(N)=O`, the result was inactive.

Another assay has as its target Melanocortin receptor 5 (Mus musculus) (UniProt P41149). As to the kind of experiment: Agonist activity at mouse MC5R expressed in HEK293 cells by CRE/beta-galactosidase reporter gene assay relative to Ac-His-DPhe7-Arg-Trp-NH2 peptide. In kind it is functional, cell-based.
Settings: not given
An outline of the steps: as §1
On to `CC(=O)N[C@@H](Cc1cnc[nH]1)C(=O)N[C@H](Cc1ccc(C#N)cc1)C(=O)N[C@@H](CCCNC(=N)N)C(=O)N[C@@H](Cc1c[nH]c2ccccc12)C(N)=O`, for which the fold change (FC) came out at 1. With `CC(=O)N[C@@H](Cc1cnc[nH]1)C(=O)N[C@H](Cc1ccc(Cl)cc1)C(=O)N[C@@H](CCCNC(=N)N)C(=O)N[C@@H](Cc1c[nH]c2ccccc12)C(N)=O`, the fold change (FC) is -2.

The species entered for a further assay is Mus musculus. Put plainly: Selectivity for mouse MC4R over mouse MC3R by CRE/beta-galactosidase reporter gene assay.
Settings: not given
As for `CC(=O)N[C@@H](Cc1cnc[nH]1)C(=O)N[C@H](Cc1ccc(Cl)cc1)C(=O)N[C@@H](CCCNC(=N)N)C(=O)N[C@@H](Cc1c[nH]c2ccccc12)C(N)=O`, the Ratio EC50 stood at 200. On to `CC(=O)N[C@@H](Cc1cnc[nH]1)C(=O)N[C@H](Cc1cccc(Cl)c1)C(=O)N[C@@H](CCCNC(=N)N)C(=O)N[C@@H](Cc1c[nH]c2ccccc12)C(N)=O`, for which the Ratio EC50 came out at 140.

The next assay concerns the target Melanocortin receptor 3 (Mus musculus, UniProt P33033). As to the kind of experiment: Antagonist activity at mouse MC3R expressed in HEK293 cells assessed as effect on MT2 peptide-induced response by CRE/beta-galactosidase reporter gene assay. In kind it is functional, cell-based.
Settings: not given
An outline of the steps:
as §2
Turning to `CC(=O)N[C@@H](Cc1cnc[nH]1)C(=O)N[C@H](Cc1ccc(Cl)c(Cl)c1)C(=O)N[C@@H](CCCN=C(N)N)C(=O)N[C@@H](Cc1c[nH]c2ccccc12)C(N)=O`, the Ki came to 260 nM. For `CC(=O)N[C@H](Cc1cnc[nH]1)C(=O)NC(Cc1ccc2ccccc2c1)C(=O)N[C@@H](CCCNC(=N)N)C(=O)N[C@@H](Cc1c[nH]c2ccccc12)C(N)=O` (stereo in doubt), the inhibitory constant (Ki) was determined as 5010 nM. In the case of `CC(=O)N[C@@H](Cc1cnc[nH]1)C(=O)N[C@H](Cc1ccc(Br)cc1)C(=O)N[C@@H](CCCNC(=N)N)C(=O)N[C@@H](Cc1c[nH]c2ccccc12)C(N)=O`, the inhibition constant (Ki) worked out at 350 nM. With `CC(=O)N[C@@H](Cc1cnc[nH]1)C(=O)N[C@H](Cc1ccc(C(F)(F)F)cc1)C(=O)N[C@@H](CCCNC(=N)N)C(=O)N[C@@H](Cc1c[nH]c2ccccc12)C(N)=O`, the inhibition constant (Ki) was 6170 nM.

Staying with this assay, now noted: read-out: pA2 (converted).
Consider `CC(=O)N[C@@H](Cc1cnc[nH]1)C(=O)N[C@H](Cc1ccc(Cl)c(Cl)c1)C(=O)N[C@@H](CCCN=C(N)N)C(=O)N[C@@H](Cc1c[nH]c2ccccc12)C(N)=O`, for which the Kb is 38 nM. Still for that read-out and setting: the result for `CC(=O)N[C@@H](Cc1cnc[nH]1)C(=O)N[C@H](Cc1ccc(Br)cc1)C(=O)N[C@@H](CCCNC(=N)N)C(=O)N[C@@H](Cc1c[nH]c2ccccc12)C(N)=O` reads 28.8 nM; that for `CC(=O)N[C@@H](Cc1cnc[nH]1)C(=O)N[C@H](Cc1ccc(C(F)(F)F)cc1)C(=O)N[C@@H](CCCNC(=N)N)C(=O)N[C@@H](Cc1c[nH]c2ccccc12)C(N)=O`, 162 nM.

The target of another assay is Melanocortin receptor 5 (Mus musculus, UniProt P41149). As to the kind of experiment: Agonist activity at mouse MC5R expressed in HEK293 cells by CRE/beta-galactosidase reporter gene assay. In kind it is functional, cell-based.
Chain of Melanocortin receptor 5 (P41149 whole entry): as the sequence (P41149 whole entry) above
Settings: not given
An outline of the steps:
as §1
`CC(=O)N[C@@H](Cc1cnc[nH]1)C(=O)N[C@H](Cc1ccc(N)cc1)C(=O)N[C@@H](CCCN=C(N)N)C(=O)N[C@@H](Cc1c[nH]c2ccccc12)C(N)=O` returned an EC50 of 226 nM.
